These results are taken from ChEMBL document CHEMBL3526073, “Hydralazine as a selective probe inactivator of aldehyde oxidase in human hepatocytes: estimation of the contribution of aldehyde oxidase to metabolic clearance” (Drug Metab Dispos, 2012).

What is called Ki is the equilibrium dissociation constant of an inhibitor or competing ligand from its target. Usually kinact stands for the maximal first-order rate at which the target is inactivated.

The nature of data set [1]: Drug level in cryopreserved human hepatocytes assessed as CYP450-mediated metabolite formation treated with 20 uM of zaleplon after 30 mins by LC-MS/MS analysis. The data set is classed as ADME, cell-based, Hepatocyte. The conditions noted are these: 0.5 h. The gist of the method: (§1)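 Pooled cryopreserved human hepatocytes (five-donor pool, viability >80%) in Williams E medium, preincubated 30 min at 37°C under O2/CO2 (95/5). Zaleplon 20 μM final, with hydralazine 0–200 μM or 1-aminobenzotriazole 0–1.5 mM co-added, incubated 30 min. Reaction stopped with cold acetonitrile containing internal standard. Oxozaleplon (AO product) and desethylzaleplon (CYP product) measured by LC-MS/MS and expressed as percent of control.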

The target of data set [2] is T1, Aldehyde oxidase (Homo sapiens, UniProt Q06278).
T1 sequence (Q06278 whole entry): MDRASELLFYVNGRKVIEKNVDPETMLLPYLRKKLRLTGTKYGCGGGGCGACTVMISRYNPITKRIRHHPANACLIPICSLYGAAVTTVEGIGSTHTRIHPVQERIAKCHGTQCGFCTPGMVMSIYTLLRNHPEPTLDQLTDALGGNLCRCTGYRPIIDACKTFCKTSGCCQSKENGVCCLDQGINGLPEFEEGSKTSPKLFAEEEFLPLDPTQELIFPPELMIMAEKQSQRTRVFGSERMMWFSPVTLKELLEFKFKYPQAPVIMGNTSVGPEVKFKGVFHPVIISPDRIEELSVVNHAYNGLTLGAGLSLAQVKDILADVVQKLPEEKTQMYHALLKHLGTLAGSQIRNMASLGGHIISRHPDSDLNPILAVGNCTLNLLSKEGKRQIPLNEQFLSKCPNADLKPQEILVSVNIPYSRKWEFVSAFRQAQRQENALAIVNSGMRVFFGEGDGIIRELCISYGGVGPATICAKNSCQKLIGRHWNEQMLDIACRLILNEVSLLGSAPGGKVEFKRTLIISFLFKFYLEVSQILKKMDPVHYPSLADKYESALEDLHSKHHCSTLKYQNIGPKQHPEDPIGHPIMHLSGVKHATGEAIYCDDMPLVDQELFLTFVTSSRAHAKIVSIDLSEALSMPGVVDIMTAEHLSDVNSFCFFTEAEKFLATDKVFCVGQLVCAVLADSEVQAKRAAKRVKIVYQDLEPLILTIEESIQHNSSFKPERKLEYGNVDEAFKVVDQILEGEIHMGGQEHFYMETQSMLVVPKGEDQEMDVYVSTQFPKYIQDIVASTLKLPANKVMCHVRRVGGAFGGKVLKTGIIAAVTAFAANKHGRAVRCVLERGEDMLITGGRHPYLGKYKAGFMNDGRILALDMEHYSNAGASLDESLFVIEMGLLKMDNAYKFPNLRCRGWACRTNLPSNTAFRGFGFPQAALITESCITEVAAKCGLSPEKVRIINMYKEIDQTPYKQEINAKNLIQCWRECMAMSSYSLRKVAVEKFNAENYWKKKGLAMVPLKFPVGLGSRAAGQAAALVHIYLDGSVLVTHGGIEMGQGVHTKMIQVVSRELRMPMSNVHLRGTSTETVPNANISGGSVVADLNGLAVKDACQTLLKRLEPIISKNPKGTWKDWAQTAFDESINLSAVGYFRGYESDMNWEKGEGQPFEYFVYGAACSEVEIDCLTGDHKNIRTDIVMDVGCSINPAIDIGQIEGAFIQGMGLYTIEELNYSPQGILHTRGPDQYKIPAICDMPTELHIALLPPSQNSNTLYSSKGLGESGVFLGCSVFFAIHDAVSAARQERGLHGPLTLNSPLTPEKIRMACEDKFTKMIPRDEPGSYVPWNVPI
The conditions noted are these: hepatocytes, 2 h, 10 µM.

The nature of data set [3]: Drug metabolism in cryopreserved human hepatocytes assessed as CYP450-mediated formation of desethylzaleplon at 50 uM after 30 mins by LC-MS/MS analysis. In kind it is ADME, cell-based, Hepatocyte. The note with it: 0.5 h.
Data set [4] addresses T1, Aldehyde oxidase. Kind of data set: Drug metabolism in cryopreserved human hepatocytes assessed as aldehyde oxidase-mediated formation of oxozaleplon at 50 uM after 30 mins by LC-MS/MS analysis. In kind it is ADME, cell-based, Hepatocyte. The note with it: 0.5 h.
For data set [5], the target named is T1, Aldehyde oxidase. The conditions noted are these: hepatocytes, 2 h, 10 µM. The source holds these as a separate data set.
The target of data set [6] is T2, CYP1A2 (Homo sapiens, UniProt P05177).
T2 sequence (P05177 whole entry): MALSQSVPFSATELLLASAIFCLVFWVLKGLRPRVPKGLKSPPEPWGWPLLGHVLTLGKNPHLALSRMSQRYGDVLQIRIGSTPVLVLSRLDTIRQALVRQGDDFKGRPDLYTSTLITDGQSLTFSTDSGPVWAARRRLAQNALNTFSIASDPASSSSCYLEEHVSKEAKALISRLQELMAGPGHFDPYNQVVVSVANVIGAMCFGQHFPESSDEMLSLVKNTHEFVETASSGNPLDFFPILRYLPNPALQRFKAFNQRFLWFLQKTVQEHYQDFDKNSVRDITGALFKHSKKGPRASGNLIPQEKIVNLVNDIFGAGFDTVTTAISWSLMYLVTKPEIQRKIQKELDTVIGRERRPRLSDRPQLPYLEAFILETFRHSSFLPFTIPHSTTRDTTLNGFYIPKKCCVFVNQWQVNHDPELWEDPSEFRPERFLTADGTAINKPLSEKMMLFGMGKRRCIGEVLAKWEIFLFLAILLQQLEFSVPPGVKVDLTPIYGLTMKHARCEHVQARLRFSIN
Kind of data set: Inhibition of CYP1A2 in human liver microsomes assessed as residual activity using phenacetin as substrate at 50 uM relative to control. The conditions noted are these: probe phenacetin. Background: Liver microsomes are vesicles of endoplasmic reticulum, rich in cytochrome P450 enzymes.

In data set [7] the target is T2, CYP1A2. Nature of the data set: in vitro. The conditions noted are these: liver microsomes, probe phenacetin.
In data set [8] the target is T3, CYP2C19 (Homo sapiens, UniProt P33261). Kind of data set: Inhibition of CYP2C19 in human liver microsomes assessed as residual activity using S-mephenytoin as substrate at 50 uM relative to control. The conditions noted are these: probe S-mephenytoin.
T3 sequence (P33261 whole entry): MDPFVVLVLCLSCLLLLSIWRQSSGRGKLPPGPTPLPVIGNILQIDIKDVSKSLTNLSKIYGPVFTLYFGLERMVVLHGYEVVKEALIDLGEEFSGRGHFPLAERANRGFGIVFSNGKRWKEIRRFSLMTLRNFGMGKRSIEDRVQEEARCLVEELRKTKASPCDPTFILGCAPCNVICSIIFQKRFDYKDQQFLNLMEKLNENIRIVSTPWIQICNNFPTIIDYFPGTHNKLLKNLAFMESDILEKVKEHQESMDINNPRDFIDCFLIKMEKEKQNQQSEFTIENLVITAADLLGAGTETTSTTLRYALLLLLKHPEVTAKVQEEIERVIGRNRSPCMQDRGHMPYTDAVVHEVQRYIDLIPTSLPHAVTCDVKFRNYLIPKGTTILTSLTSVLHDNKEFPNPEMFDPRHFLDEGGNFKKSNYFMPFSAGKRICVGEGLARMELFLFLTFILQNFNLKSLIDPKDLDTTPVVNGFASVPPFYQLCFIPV
Data set [9] deals with T4, CYP3A (Homo sapiens, UniProt P08684+P20815+P24462+Q9HB55). Nature of the data set: in vitro. The conditions noted are these: liver microsomes, probe midazolam.
In data set [10] the target is T3, CYP2C19. Nature of the data set: in vitro. The conditions noted are these: liver microsomes, probe S-mephenytoin.
Data set [11] has as its target T5, CYP2D6 (Homo sapiens, UniProt P10635). Nature of the data set: Inhibition of CYP2D6 in human liver microsomes assessed as residual activity using dextromethorphan as substrate at 50 uM relative to control. The note with it: probe dextromethorphan.
Data set [12] addresses T6, CYP2C9 (Homo sapiens, UniProt P11712). Nature of the data set: Inhibition of CYP2C9 in human liver microsomes assessed as residual activity using diclofenac as substrate at 50 uM relative to control. The conditions noted are these: probe diclofenac.
For data set [13], the target named is T5, CYP2D6. Kind of data set: in vitro. The note with it: liver microsomes, probe dextromethorphan.
The target in data set [14] is T4, CYP3A. Kind of data set: Inhibition of CYP3A in human liver microsomes assessed as residual activity using midazolam as substrate at 50 uM relative to control. The note with it: probe midazolam.
The target in data set [15] is T7, CYP2C8 (Homo sapiens, UniProt P10632).
T7 sequence (P10632 whole entry): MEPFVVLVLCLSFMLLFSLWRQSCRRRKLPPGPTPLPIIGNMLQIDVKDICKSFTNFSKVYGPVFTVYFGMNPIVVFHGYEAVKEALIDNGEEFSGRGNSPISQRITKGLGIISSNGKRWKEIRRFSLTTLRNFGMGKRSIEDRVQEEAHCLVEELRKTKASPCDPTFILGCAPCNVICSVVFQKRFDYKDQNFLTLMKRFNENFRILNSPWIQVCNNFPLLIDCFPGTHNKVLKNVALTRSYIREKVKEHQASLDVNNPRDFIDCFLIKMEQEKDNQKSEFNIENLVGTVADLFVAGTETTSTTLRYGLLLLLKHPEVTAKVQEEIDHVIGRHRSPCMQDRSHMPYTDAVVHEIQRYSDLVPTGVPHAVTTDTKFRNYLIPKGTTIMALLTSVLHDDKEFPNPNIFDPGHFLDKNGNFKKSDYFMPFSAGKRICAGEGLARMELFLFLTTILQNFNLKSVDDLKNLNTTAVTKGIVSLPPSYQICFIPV
Nature of the data set: Inhibition of CYP2C8 in human liver microsomes assessed as residual activity using paclitaxel as substrate at 50 uM relative to control. The conditions noted are these: probe paclitaxel.

Data set [16] has as its target T7, CYP2C8. Nature of the data set: in vitro. The note with it: liver microsomes, probe paclitaxel.
Data set [17] has as its target T6, CYP2C9. Kind of data set: in vitro. The note with it: liver microsomes, probe diclofenac.
In data set [18] the target is T1, Aldehyde oxidase. Nature of the data set: Drug metabolism in cryopreserved human hepatocytes assessed as aldehyde oxidase-mediated formation of oxozaleplon at 20 uM after 30 mins by LC-MS/MS analysis. In kind it is ADME, cell-based, Hepatocyte. The conditions noted are these: 0.5 h. The gist of the method: as §1
Data set [19] is described as follows: Drug metabolism in cryopreserved human hepatocytes assessed as CYP450-mediated formation of desethylzaleplon at 20 uM after 30 mins by LC-MS/MS analysis in presence of 25 uM of hydralazine. The data set is classed as ADME, cell-based, Hepatocyte. The note with it: 0.5 h. In a few lines: as §1
Data set [20] deals with T1, Aldehyde oxidase. Kind of data set: Inhibition of aldehyde oxidase in human liver cytosol assessed as production of oxozoniporide.
Data set [21] is described as follows: Drug metabolism in cryopreserved human hepatocytes assessed as CYP450-mediated formation of desethylzaleplon at 20 uM after 30 mins by LC-MS/MS analysis. The data set is classed as ADME, cell-based, Hepatocyte. The conditions noted are these: 0.5 h. The gist of the method:
as §1

The target in data set [22] is T1, Aldehyde oxidase. Nature of the data set: Drug metabolism in cryopreserved human hepatocytes assessed as aldehyde oxidase-mediated formation of oxozaleplon at 20 uM after 30 mins by LC-MS/MS analysis in presence of 1.5 mM of 1-aminobenzotriazole. The data set is classed as ADME, cell-based, Hepatocyte. The conditions noted are these: 0.5 h. In a few lines:
as §1

Data set [23] can be described thus: Drug metabolism in cryopreserved human hepatocytes assessed as CYP450-mediated formation of desethylzaleplon at 20 uM after 30 mins by LC-MS/MS analysis in presence of 50 uM hydralazine. In kind it is ADME, cell-based, Hepatocyte. The conditions noted are these: 0.5 h. In a few lines:
as §1

T5 sequence (P10635 whole entry): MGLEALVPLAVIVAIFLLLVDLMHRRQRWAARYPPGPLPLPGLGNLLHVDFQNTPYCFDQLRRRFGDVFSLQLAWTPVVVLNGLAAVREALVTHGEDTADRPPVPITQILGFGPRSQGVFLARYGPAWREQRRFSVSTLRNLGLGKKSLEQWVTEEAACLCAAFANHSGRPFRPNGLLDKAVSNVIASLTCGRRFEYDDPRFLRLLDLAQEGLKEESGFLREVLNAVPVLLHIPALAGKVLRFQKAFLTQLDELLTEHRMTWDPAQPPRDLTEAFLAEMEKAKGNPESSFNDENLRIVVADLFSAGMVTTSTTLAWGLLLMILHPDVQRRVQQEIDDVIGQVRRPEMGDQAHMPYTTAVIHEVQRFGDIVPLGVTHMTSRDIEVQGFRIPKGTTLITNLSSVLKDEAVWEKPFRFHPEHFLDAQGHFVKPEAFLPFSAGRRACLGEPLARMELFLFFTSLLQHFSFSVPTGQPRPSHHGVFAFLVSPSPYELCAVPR
T6 sequence (P11712 whole entry): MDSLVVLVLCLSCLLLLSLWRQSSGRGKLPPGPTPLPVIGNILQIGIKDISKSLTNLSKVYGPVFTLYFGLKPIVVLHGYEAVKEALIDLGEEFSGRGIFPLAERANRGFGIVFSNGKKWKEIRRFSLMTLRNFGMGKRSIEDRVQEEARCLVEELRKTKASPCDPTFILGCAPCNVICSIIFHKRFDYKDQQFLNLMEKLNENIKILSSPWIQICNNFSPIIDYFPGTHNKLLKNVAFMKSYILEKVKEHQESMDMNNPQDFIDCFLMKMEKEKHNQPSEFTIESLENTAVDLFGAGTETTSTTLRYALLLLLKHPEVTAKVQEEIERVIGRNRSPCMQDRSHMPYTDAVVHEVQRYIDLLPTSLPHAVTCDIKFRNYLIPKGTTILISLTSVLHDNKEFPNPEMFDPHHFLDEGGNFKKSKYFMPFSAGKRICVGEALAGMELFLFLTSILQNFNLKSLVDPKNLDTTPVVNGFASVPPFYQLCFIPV

On to `CC(=O)Nc1cccc(-c2ccnc3c(C#N)cnn23)c1`, for which the Drug metabolism entry in data set [1] is listed as “metabolite_detected”.

Regarding `CC[C@H]1OC(=O)[C@H](C)C(=O)[C@H](C)[C@@H](O[C@@H]2O[C@H](C)C[C@H](N(C)C)[C@H]2O)[C@](C)(OC)C[C@@H](C)C(=O)[C@H](C)[C@H]2N(C3CN([C@H](C)c4ccnc5ncccc45)C3)C(=O)O[C@]12C`, the Fm at Aldehyde oxidase [2] worked out at 0.61.

Consider `CCN(C(C)=O)c1cccc(-c2cc(=O)[nH]c3c(C#N)cnn23)c1`, for which the Drug metabolism result (in data set [3]; at Aldehyde oxidase [4]) was “metabolite_not_detected” in each case.

As for `CN(C)CCNC(=O)c1cccc2cc3ccccc3nc12`, the Fm at Aldehyde oxidase [2] is given as 0.76; on Aldehyde oxidase [5], 0.53.

At Aldehyde oxidase [2], `Nc1nc(OCc2ccccc2)c2[nH]cnc2n1` [6-O-BENZYLGUANINE] showed a Fm of 0.83.

Turning to `CCNC(=O)OC1CCN(c2nncc3cc(OC)c(OC)cc23)CC1` [CARBAZERAN], the Fm at Aldehyde oxidase [2] is 0.55; on Aldehyde oxidase [5] it was 0.49.

Regarding `COc1ccc2c(c1)[C@]13CCCC[C@@H]1[C@H](C2)N(C)CC3` [DEXTROMETHORPHAN], the Fm at Aldehyde oxidase [2] is recorded as 0.39.

Turning to `NNc1nncc2ccccc12` [HYDRALAZINE], the activity at 50 µM was found to be 89% at CYP1A2 [6]; 90% at CYP2C19 [8]; 77% at CYP2D6 [11]; 95% on CYP2C9 [12]; 76% on CYP3A [14]; 95% at CYP2C8 [15]. Also, the activity at 25 µM is 100% on CYP1A2 [7]; 98% on CYP3A [9]; 103% on CYP2C19 [10]; 92% on CYP2D6 [13]; 108% at CYP2C8 [16]; 105% on CYP2C9 [17].

Turning to `Cc1ncc2n1-c1ccc(Cl)cc1C(c1ccccc1F)=NC2` [MIDAZOLAM], the values for the Fm on Aldehyde oxidase [2] and on Aldehyde oxidase [5] were 0.05 and 0.08, respectively.

With `CCN(C(C)=O)c1cccc(-c2ccnc3c(C#N)cnn23)c1` [ZALEPLON], the Drug metabolism result at Aldehyde oxidase [18] is “metabolite_detected”; in [19], “metabolite_detected”; in [21], “metabolite_detected”; on Aldehyde oxidase [22] it was “metabolite_detected”; in [23], “metabolite_not_detected”. Besides, the Ki on Aldehyde oxidase [20] is 83 µM. For the same compound, the kinact at Aldehyde oxidase [20] (human, liver cytosol) is 0.00105 s⁻¹. The Fm on Aldehyde oxidase [2] is recorded as 0.56; on Aldehyde oxidase [5], 0.7.

As for `N=C(N)NC(=O)c1cnn(-c2cccc3ncccc23)c1C1CC1` [ZONIPORIDE], the Fm on Aldehyde oxidase [2] was determined as 0.55; on Aldehyde oxidase [5], 0.64.
